Screening data (PubChem BioAssay)
MrgX1 agonist – human MrgX1 receptor agonism, primary screen. B-score at 10 µM. AID 588627. 310,000 tested, 0.44% active. MrgX1-HEK293 cells, Fluo-4 calcium fluorescence, agonist mode; hits give high values. Q96LB2;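 active = calcium response B-score plate-corrected fluorescence ratio at least 3 library SD, with starting fluorescence B-score inside 5 SD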
Target sequence (Q96LB2 whole entry, looked up): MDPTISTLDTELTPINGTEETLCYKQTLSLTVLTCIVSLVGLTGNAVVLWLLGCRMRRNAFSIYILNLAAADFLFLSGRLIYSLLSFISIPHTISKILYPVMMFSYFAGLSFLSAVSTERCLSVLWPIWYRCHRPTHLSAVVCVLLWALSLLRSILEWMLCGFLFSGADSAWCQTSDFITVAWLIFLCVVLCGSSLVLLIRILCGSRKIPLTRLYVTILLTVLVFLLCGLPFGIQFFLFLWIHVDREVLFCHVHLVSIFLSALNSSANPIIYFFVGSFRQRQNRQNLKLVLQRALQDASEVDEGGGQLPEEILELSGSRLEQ
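Test system: Stable human MrgX1 HEK293 cell line | Schedule: Overnight plating before 1 h dye loading | Read-out basis: Baseline-normalised fluorescence change ratio, B-scored | Detection: Kinetic calcium dye fluorescence, Fluo-4 NW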
MrgX1 allo act – human MrgX1 positive allosteric modulation, primary screen; 310,000 tested, 0.63% active; B-score at 10 µM; Q96LB2; AID 588675; MrgX1-HEK293, Fluo-4 calcium flux, FDSS; hits give high values;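 active = plate-corrected calcium response at least 3 library SD above typical, normal starting fluorescence, not activating the receptor alone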;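 also: compound read alongside a low EC10 to EC30 dose of BAM8-22 agonist; peak minus trough fluorescence over baseline measured at the second addition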
RGS4 act – potentiators or activators of RGS4; 310,000 tested, 0.92% active; B-score at 10 µM; HEK293 M3R/inducible RGS4, carbachol calcium flux Fluo4; hits give low values; AID 463111;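 active = B-score of the integrated calcium signal more than 4 SD below the library mean, with starting fluorescence not abnormally high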;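 also: negative B-score means reduced calcium response which marks RGS4 activation or potentiation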
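Test system: HEK293 cells with stable M3R and inducible RGS4; also added: carbachol at ECmax as muscarinic agonist stimulus; schedule: dye loading 30 min 37 °C, buffer rest 30 min RT; technique: kinetic calcium fluorescence imaging with Fluo4-AM dye, 2 µM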
RGS4 inh – human RGS4 inhibition; B-score at 10 µM; HEK293 M3R/RGS4 inducible, Fluo-4 calcium flux; hits give high values; triggered by carbachol at its EC20; 310,000 tested, 0.45% active; AID 463165;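 active = B-score, a plate-corrected calcium signal, over three deviations above library mean, with baseline fluorescence within five deviations of library mean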;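 also: RGS4 expression induced by doxycycline in cells with stable M3 receptor; B-score is computed from the integrated fluorescence ratio over baseline after carbachol; higher B-score means a larger calcium signal and so more RGS4 inhibition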
Target sequence (P49798 whole entry, looked up): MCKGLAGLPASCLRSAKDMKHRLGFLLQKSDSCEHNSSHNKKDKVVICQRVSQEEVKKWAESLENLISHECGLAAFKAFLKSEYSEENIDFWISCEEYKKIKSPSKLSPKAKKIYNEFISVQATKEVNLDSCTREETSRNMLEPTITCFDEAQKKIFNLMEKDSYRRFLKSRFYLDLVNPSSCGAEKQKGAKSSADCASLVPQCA
MrgX1 antag – blocks BAM8-22 activation of human MrgX1 receptor. MRGX1-HEK293 calcium flux, Fluo-4, BAM8-22 antagonism; hits give low values. 310,000 tested, 1.3% active. Q96LB2. B-score at 10 µM;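 active = calcium-response B-score plate-corrected more than 3 library SD below zero, starting fluorescence within 5 deviations, no agonist response on first addition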;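 also: peak minus trough fluorescence over baseline after final BAM8-22 challenge near maximal dose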
Numbers without * were called inactive. Hits are enriched below; roughly 3.5% of the tested compounds scored in any of these assays.

What do the screens show for `CCN(CC)c1ccc(/C=C(/C#N)c2nc3ccc(C)cc3[nH]2)c(OC(C)C)c1`?
MrgX1 agonist: 40*; MrgX1 allo act: inactive; RGS4 act: inactive; RGS4 inh: inactive; MrgX1 antag: inactive

Results for C=CCNc1ncnc2c1[nH]c1ccccc12 ?
MrgX1 agonist: inactive; MrgX1 allo act: inactive; RGS4 act: inactive; RGS4 inh: inactive; MrgX1 antag: inactive

Results for COCCNC(=S)NNc1ccccc1[N+](=O)[O-] ?
MrgX1 agonist: inactive; MrgX1 allo act: inactive; RGS4 act: inactive; RGS4 inh: inactive; MrgX1 antag: -5.1*

Results for CCNc1ccc(Br)cc(C(=O)/C=C/c2ccc(Cl)cc2Cl)c1=O ?
MrgX1 agonist: inactive; MrgX1 allo act: inactive; RGS4 act: inactive; RGS4 inh: inactive; MrgX1 antag: -6.1*

Results for O=C(Nc1cccc(Cl)c1N1CCCC1)c1ccc([N+](=O)[O-])o1 ?
MrgX1 agonist: inactive; MrgX1 allo act: inactive; RGS4 act: inactive; RGS4 inh: inactive; MrgX1 antag: inactive

How did COc1ccc(S(=O)(=O)NCCC(C)C)cc1C do in these assays?
MrgX1 agonist: inactive; MrgX1 allo act: inactive; RGS4 act: inactive; RGS4 inh: inactive; MrgX1 antag: inactive

What do the screens show for `CCCCc1ccc(NC(=S)NCCc2ccc(F)cc2)cc1`?
MrgX1 agonist: inactive; MrgX1 allo act: inactive; RGS4 act: inactive; RGS4 inh: inactive; MrgX1 antag: inactive

What do the screens show for `O=C(NC(=S)NNC(=O)[C@H]1C[C@@H]1c1ccccc1)c1ccc(F)cc1`?
MrgX1 agonist: inactive; MrgX1 allo act: inactive; RGS4 act: inactive; RGS4 inh: inactive; MrgX1 antag: inactive

How did CCOc1ccc(NC(=O)COC(=O)COc2cccc3c2OC(C)(C)C3)cc1 do in these assays?
MrgX1 agonist: inactive; MrgX1 allo act: inactive; RGS4 act: inactive; RGS4 inh: inactive; MrgX1 antag: inactive

How did COc1ccc2c(COC(=O)c3cccc(S(=O)(=O)NCC(C)C)c3)cc(=O)oc2c1 do in these assays?
MrgX1 agonist: inactive; MrgX1 allo act: inactive; RGS4 act: -7.2*; RGS4 inh: inactive; MrgX1 antag: inactive

How did COc1ccc(CC(=O)Nc2ccc(N3CCOCC3)cc2)cc1S(=O)(=O)N1CCOCC1 do in these assays?
MrgX1 agonist: inactive; MrgX1 allo act: inactive; RGS4 act: inactive; RGS4 inh: inactive; MrgX1 antag: inactive

What do the screens show for `Cc1ccc(NC(=O)CCNS(=O)(=O)c2ccc3[nH]c(=O)oc3c2)cc1N(C)C`?
MrgX1 agonist: inactive; MrgX1 allo act: inactive; RGS4 act: inactive; RGS4 inh: inactive; MrgX1 antag: inactive

Results for CC(C)C[C@H](NC(=O)N1CC(=O)Nc2ccccc21)C(=O)N1CCC(C(=O)O)CC1 ?
MrgX1 agonist: inactive; MrgX1 allo act: inactive; RGS4 act: inactive; RGS4 inh: inactive; MrgX1 antag: inactive

What do the screens show for `COc1ccccc1OCCOCCOc1ccc(C)cc1[N+](=O)[O-]`?
MrgX1 agonist: inactive; MrgX1 allo act: inactive; RGS4 act: inactive; RGS4 inh: inactive; MrgX1 antag: -7*

How did COc1cccc(/C=N/n2c(-c3n[nH]c4c3CCC4)n[nH]c2=S)c1OC do in these assays?
MrgX1 agonist: inactive; MrgX1 allo act: inactive; RGS4 act: -7.3*; RGS4 inh: inactive; MrgX1 antag: inactive

Results for CN1/C(=C/c2cccc[n+]2C)Sc2ccccc21 ?
MrgX1 agonist: inactive; MrgX1 allo act: inactive; RGS4 act: -7.5*; RGS4 inh: inactive; MrgX1 antag: inactive

Results for COc1cc(/C=c2\s/c(=C(/C#N)C(=O)N3CCCC3)n(-c3ccccc3)c2=O)ccc1O ?
MrgX1 agonist: inactive; MrgX1 allo act: 14*; RGS4 act: inactive; RGS4 inh: inactive; MrgX1 antag: inactive

What do the screens show for `CCC1CCCCN1CCCNC(=O)c1ccc2c(c1)N(Cc1c(F)cccc1Cl)C(=O)CS2` (configuration not stated)?
MrgX1 agonist: inactive; MrgX1 allo act: inactive; RGS4 act: -8.2*; RGS4 inh: inactive; MrgX1 antag: inactive

Results for CCOc1cc(/C=C2/C(=N)N3OC(C)=CC3=NC2=O)ccc1OC(=O)c1ccco1 ?
MrgX1 agonist: inactive; MrgX1 allo act: inactive; RGS4 act: inactive; RGS4 inh: inactive; MrgX1 antag: inactive

Results for Cc1cc(C(=O)O)ccc1-n1c(C)cc(C=C2C(=O)c3ccccc3C2=O)c1C ?
MrgX1 agonist: 29*; MrgX1 allo act: inactive; RGS4 act: inactive; RGS4 inh: inactive; MrgX1 antag: inactive

How did COc1cccc(-n2c([S-])c(C(=O)Nc3ccc(S(=O)(=O)N4CCOCC4)cc3)[n+]3cc(C(N)=O)ccc23)c1 do in these assays?
MrgX1 agonist: inactive; MrgX1 allo act: inactive; RGS4 act: inactive; RGS4 inh: inactive; MrgX1 antag: inactive

What do the screens show for `OCC[C@H]1C[C@@H](O)[C@H](O)[C@]2(CCc3ccccc3CO2)O1`?
MrgX1 agonist: inactive; MrgX1 allo act: inactive; MrgX1 antag: inactive

What do the screens show for `CCN(CC(=O)Nc1c(F)cccc1F)C(=O)c1csc2c1CCCC2`?
MrgX1 agonist: inactive; MrgX1 allo act: inactive; RGS4 act: inactive; RGS4 inh: inactive; MrgX1 antag: inactive

What do the screens show for `O=C(CSc1nnc(-c2ccccc2O)o1)N1CCOCC1`?
RGS4 act: inactive; RGS4 inh: inactive

Results for CC1C(=O)C(C)(C)C(=O)OC1c1ccc([N+](=O)[O-])cc1 (configuration not stated) ?
MrgX1 agonist: inactive; MrgX1 allo act: inactive; RGS4 act: inactive; RGS4 inh: inactive; MrgX1 antag: inactive

How did C=CCN1C(=O)C2(/C(=C(\O)c3ccc4c(c3)OCCO4)C(=O)C(=O)N2CCCOC)c2ccccc21 (configuration not stated) do in these assays?
MrgX1 agonist: inactive; MrgX1 allo act: inactive; RGS4 act: inactive; RGS4 inh: inactive; MrgX1 antag: inactive

What do the screens show for `COc1ccc(S(=O)(=O)Cc2ccc(C(=O)N3CCN(c4cc(Cl)ccc4C)CC3)o2)cc1`?
MrgX1 agonist: inactive; MrgX1 allo act: inactive; RGS4 act: -8.2*; RGS4 inh: inactive; MrgX1 antag: inactive

How did COc1ccc(/C=C2\SC(=O)NC2=S)cc1OC do in these assays?
MrgX1 agonist: 63*; MrgX1 allo act: inactive; RGS4 act: inactive; RGS4 inh: inactive; MrgX1 antag: inactive

Results for O=C(N/N=C/c1ccc(OC(F)F)cc1)c1cc[n+]([O-])cc1 ?
MrgX1 agonist: inactive; MrgX1 allo act: inactive; RGS4 act: inactive; RGS4 inh: inactive; MrgX1 antag: -6*

Results for CCC1(CC)C(=O)C2=C3C1[C@H](C(=O)OC)C=C(C(=O)OC)C[C@H]3n1c(=O)n(-c3ccccc3)c(=O)n1[C@H]2C (some centres not stated) ?
MrgX1 agonist: inactive; MrgX1 allo act: inactive; RGS4 act: inactive; RGS4 inh: inactive; MrgX1 antag: inactive
